Bioassay records deposited in PubChem by several laboratories.
PHOSPHO1 inh – inhibitors of human PHOSPHO1 phosphatase | recombinant PHOSPHO1, absorbance phosphatase assay | inhibition, % at 13.3 µM | Q8TCT1 | 290,000 tested, 1.1% active; in the data active = inhibition above about 60%
Target sequence (Q8TCT1 whole entry, looked up): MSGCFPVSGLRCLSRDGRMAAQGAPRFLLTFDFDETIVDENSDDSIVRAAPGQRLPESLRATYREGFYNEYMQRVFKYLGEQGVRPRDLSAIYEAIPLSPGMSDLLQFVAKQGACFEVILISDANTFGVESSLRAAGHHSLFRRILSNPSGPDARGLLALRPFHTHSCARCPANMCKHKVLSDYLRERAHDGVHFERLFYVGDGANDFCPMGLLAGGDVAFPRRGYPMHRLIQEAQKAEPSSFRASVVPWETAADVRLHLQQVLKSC
IDE act – boosts human insulin-degrading enzyme activity in HEK cells; P14735; FAbeta-B cleavage, fluorescence polarization; 0% vehicle, 100% cell-free pure enzyme wells; activation, % at 5.96 µM; 340,000 tested, 0.073% active;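 active = activation above the mean of all tested compounds plus 3 SD, set per screening campaign, cut at about 17% in these data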
IDE inh – cellular human IDE inhibition; P14735; HEK cells, FAbetaB cleavage, fluorescence polarization; inhibition, % at 5.59 µM; 320,000 tested, 0.41% active; AID 434962;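 active = percent inhibition above the average of all tested compounds plus 3 SD, set per screening campaign, cut at about 16% in these data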;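 also: IDE supplied by intact live HEK cells; FP after avidin binding of uncleaved biotin substrate so inhibition keeps polarization high; 0% = DMSO wells and 100% = 60 µM reference IDE inhibitor Ii1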
proCasp3 act – activators of human procaspase-3; recombinant procaspase-3 D3A, Ac-DEVD-pNA absorbance 405 nm; activation, % at 8.5 µM; 330,000 tested, 0.11% active; AID 463141;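 active = activation above the mean of all tested compounds plus 3 SD, cut at about 21% in these data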;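 also: 0% = DMSO alone and 100% = DMSO wells spiked with extra 5 µM PC-3 D3A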
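Assay system – Procaspase-3 D3A mutant, all three cleavage aspartates alanine · Controls – DMSO-only low control, 5 µM PC-3 D3A high control · Schedule – 1 h compound preincubation, 2 h substrate hydrolysis at 25 °C · Signal – 405 nm absorbance of p-nitroaniline, reads at 0 and 120 min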
UBC13 polyUb – human UBC13 polyubiquitination inhibition; P61088; UBC13 polyubiquitin chain formation, TR-FRET; inhibition, % at 20 µM; 330,000 tested, 0.47% active; in the data active = inhibition above about 45%, passing the limit was not always enough
Target sequence (P61088 whole entry, looked up): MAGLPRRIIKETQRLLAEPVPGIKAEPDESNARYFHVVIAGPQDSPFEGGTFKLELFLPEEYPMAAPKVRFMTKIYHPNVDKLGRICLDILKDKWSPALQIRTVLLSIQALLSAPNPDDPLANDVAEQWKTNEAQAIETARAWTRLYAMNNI
proCasp7 act – counter-screen for procaspase-3 activators: activators of human procaspase-7; P55210; recombinant procaspase-7, Ac-DEVD-pNA absorbance 405 nm; D23A/D198A/D206A triple mutant, cannot self-cleave; scale: DMSO 0, 5 µM enzyme 100; activation, % at 8.5 µM; 330,000 tested, 0.093% active;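 active = percent activation above the screen-wide mean plus 3 SD, cut at about 25% in these data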
Target sequence (P55210 whole entry D23A/D198A/D206A): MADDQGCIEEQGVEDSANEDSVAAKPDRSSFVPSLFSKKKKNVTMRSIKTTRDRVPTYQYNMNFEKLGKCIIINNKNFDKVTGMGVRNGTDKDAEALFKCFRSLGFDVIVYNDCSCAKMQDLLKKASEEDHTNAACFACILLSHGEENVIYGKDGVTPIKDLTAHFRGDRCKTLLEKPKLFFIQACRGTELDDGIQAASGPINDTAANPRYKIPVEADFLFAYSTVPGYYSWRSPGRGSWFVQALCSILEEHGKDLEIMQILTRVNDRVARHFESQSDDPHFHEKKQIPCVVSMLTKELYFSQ
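Detection: p-Nitroaniline absorbance at 405 nm, read at 0 and 120 min; system: Uncleavable procaspase-7 mutant enzyme; evaluation: % activation from two-timepoint absorbance difference, scaled to controls; times: 1 h enzyme–compound preincubation and 2 h substrate reaction, both 25 °C; buffer or medium: Zinc-free HEPES pH 7.4 with 300 mM NaCl, 0.01% Triton X-100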
* = called active by the depositor; ? = inconclusive; . = no result given. This is a sample that favours compounds with a hit; in the whole collection about 1.9% have one here.

SMILES | PHOSPHO1 inh | IDE act | IDE inh | proCasp3 act | UBC13 polyUb | proCasp7 act
N#Cc1c2n(c3c(=S)nc[nH]c13)CCCCC2 | 95.9* | -0.4 | 0.1 | -4.7 | ? | -10.3
CN(C)C(=O)c1ccc(NC(=O)COC(=O)C2CCN(S(=O)(=O)c3ccc4c(c3)OCCO4)CC2)cc1 | . | 2.9 | -2.8 | 1.9 | 5.9 | 9.6
NS(=O)(=O)c1ccc(N2CCN(C(=O)c3ccco3)CC2)nc1 | . | -1.7 | -0.8 | -3.3 | -6.2 | -13.4
Cc1nc(C(C)NC(=O)c2ccc(OC3CCN(Cc4ccccn4)CC3)cc2)c(C)s1 (stereo unspecified) | 81.1* | 4.1 | 3.9 | -2.0 | 2.8 | -4.8
CC(=O)N1N=C(c2ccc(NS(=O)(=O)c3ccccc3)cc2)CC1c1ccco1 (stereo unspecified) | . | 3.4 | -4.2 | 0.0 | -2.2 | 0.7
O=C(N=C1SC2CS(=O)(=O)CC2N1c1ccccc1C(F)(F)F)C1CCCO1 (stereo unspecified) | -3.7 | -0.8 | 8.4 | 2.9 | 1.7 | -3.5
Cc1ccc(NC2c3ncccc3C(=O)N2c2ccccc2C)cc1C (stereo unspecified) | 85.5* | 6.8 | -4.8 | -16.4 | 12.1 | -14.1
Cc1ccc(S(=O)(=O)NCc2cccnc2)cc1C(=O)NC1CCCCC1 | . | -2.0 | 8.6 | 6.5 | -0.9 | -2.3
COc1ccc(-c2cc3nc4c(c(N5CCC6(CC5)OCCO6)n3n2)CCC4)cc1 | 56.0 | 3.6 | 4.3 | -0.6 | 6.3 | -5.3
CCCC(=O)N(CCN1CCOCC1)c1nc2c(F)cc(F)cc2s1 | 11.6 | 0.0 | -2.6 | 7.1 | -1.6 | 8.6
CC(C)CCN(C(=O)c1ccccn1)c1c(N)n(Cc2ccccc2)c(=O)[nH]c1=O | . | 2.8 | 9.6 | -4.1 | -12.3 | 4.0
Nn1c(SC/C=C/c2ccccc2)nnc1-c1ccccn1 | 83.6* | 4.0 | 2.1 | 2.2 | 0.1 | -1.1
Cc1ccccc1OCC(=O)OCC(=O)NC1CC1 | . | -0.9 | 2.2 | 5.7 | 4.9 | 4.0
CSc1nc(N)c(NC(=O)c2ccc(Br)o2)c(=O)[nH]1 | 66.3* | -4.2 | 5.6 | 6.3 | 0.8 | -8.9
CCOc1ccc(CC(=O)NNC(=S)Nc2ccccc2)cc1Br | 87.4* | 5.2 | 4.1 | 2.1 | -16.1 | 9.0
COCCN=C1N[C@@H](c2cccc(C(F)(F)F)c2)C(C(=O)OC)=C(C)N1Cc1ccccc1 | -13.0 | 2.2 | 6.7 | -2.4 | 6.4 | 5.3
CCn1c(CN2CCCCCC2=O)nnc1SCc1cnc(-c2ccccc2)s1 | 61.8* | -3.1 | -1.5 | 5.1 | 5.5 | -13.1
CC1(C)Cc2c(sc3c2c2ncnn2c2nnc(SCC(=O)NCc4ccco4)n32)CO1 | 20.9 | 6.4 | -3.3 | -2.0 | -2.6 | -0.4
COc1ccc(C2C=C(c3ccc(Br)cc3)Nc3nc(N4C(=O)CCC4=O)nn32)cc1 (stereo unspecified) | -1.3 | -18.9 | 29.4* | -2.0 | 13.6 | 6.3
N#Cc1sc2nc3c(c(-c4ccco4)c2c1N)CCCC3 | 80.8* | -1.4 | 2.2 | 18.8 | 7.6 | 3.7
Cc1cc(C(=O)Nc2ccc([N+](=O)[O-])cn2)cs1 | 34.8 | -6.5 | -1.6 | -0.5 | -7.8 | -10.6
Cc1ccsc1/C=C/c1ccc2cccc(O)c2n1 | 85.8* | 4.7 | 0.7 | -2.3 | -6.3 | 13.9
COC(=O)C1=C(C)N(Cc2ccccc2)C(=NCCCCO)N[C@H]1c1cccc(C(F)(F)F)c1 | . | -3.4 | 1.2 | 4.5 | 34.2 | 1.3
Cc1cccc(CSc2nnc(-c3ccccn3)n2N)c1 | 63.4* | 2.3 | -1.9 | -1.2 | 5.4 | 4.9
O=c1[nH]c(CSc2nnc(COc3ccccc3)n2-c2ccccc2)nc2ccccc12 | 60.7* | 2.6 | -2.4 | 2.8 | -4.1 | -11.6
SMILES | PHOSPHO1 inh | IDE act | IDE inh | proCasp3 act | UBC13 polyUb | proCasp7 act
CC(OC(=O)CCCN=C1NS(=O)(=O)c2ccccc21)C(=O)Nc1ccccc1[N+](=O)[O-] (stereo unspecified) | . | 4.4 | -6.4 | 7.3 | -5.0 | 3.6
CC(C)(C)NC(=O)CN(C(=O)CCC(=O)Nc1nccs1)c1cccc(C(F)(F)F)c1 | 60.0* | -1.5 | 1.0 | 5.8 | 2.6 | -4.5
CCn1c(-c2cc(-c3ccc(OC(C)C)cc3)nc3ccccc23)n[nH]c1=S | 97.4* | -10.2 | 9.5 | 1.7 | 11.6 | -10.3
COc1ccc(-c2cn3c(C)c(C(=O)Nc4ccncc4)sc3n2)cc1 | 94.2* | -14.5 | 9.2 | -6.8 | 9.8 | 4.3
COc1ccc(-c2oc(NC(=O)CCl)c(C#N)c2-c2ccc(OC)cc2)cc1 | 24.1 | 2.3 | 8.5 | 8.6 | 9.3 | 1.5
COc1ccccc1CN1[C@@H](CC(=O)O)c2cc(F)ccc2S1(=O)=O | . | 4.0 | 3.5 | 3.5 | 5.8 | -6.7
COc1cc(/C=C/C(=O)c2ccc(NS(=O)(=O)c3ccc(C)cc3)cc2)ccc1OC(F)F | -10.5 | 2.9 | -9.0 | 0.5 | -1.5 | 13.6
Oc1ccc(-c2cn3c(n2)SCC3)cc1O | 79.9* | 2.5 | 1.8 | -20.3 | 5.3 | -24.7
CCN=C1SC(C(=O)Nc2cccc(C)c2)CC(=O)N1CC (stereo unspecified) | 10.0 | -1.8 | -3.5 | -0.5 | 0.0 | -11.5
CC[C@@]1(O)C(=O)OCc2c1cc1n(c2=O)Cc2cc3c(N)cccc3nc2-1 | 4.5 | 2.9 | -2.4 | -1.2 | -43.8 | -3.4
N#Cc1c(SCc2ccccc2)sc(C(=O)c2ccccc2)c1N | 73.0* | 0.5 | 0.4 | -0.2 | 14.5 | -1.2
COCCCN(C(=O)CCSc1ccc(F)cc1)c1c(N)n(Cc2ccccc2)c(=O)[nH]c1=O | . | 3.5 | 5.2 | 4.3 | 10.4 | 0.1
Cc1ccccc1-c1cc(C(=O)NCc2ccco2)n(CC2CC(c3cccnc3)=NO2)n1 (stereo unspecified) | . | 5.3 | -2.0 | -4.6 | -5.7 | -1.0
O=C(NC(=S)Nc1ccc(Cc2ccncc2)cc1)c1ccccc1F | 62.9* | 9.8 | -2.7 | 1.3 | -0.6 | -11.7
Cc1ccc(Sc2c(C)[nH]n(C(C)(C)C)c2=O)cc1 | 52.4 | 2.1 | -1.0 | -2.8 | 4.1 | 7.3
Cc1cc[n+](-c2nc([O-])sc2/C=N/Nc2ccc([N+](=O)[O-])cc2)cc1 | 48.6 | 1.9 | 4.5 | 0.3 | -80.9 | 11.2
CC(C)CCNC(=O)C1CC(=O)N(CCc2ccccc2)C1 (stereo unspecified) | 29.9 | -0.7 | -1.3 | -8.6 | 5.5 | 4.2
CCCCN1C(=O)C2(NNc3ccccc3O2)c2ccccc21 (stereo unspecified) | 73.3* | -7.6 | 15.6 | -15.6 | -23.6 | -8.3
Cc1ccc2[nH]c3c(c2c1)CN(C(=O)CN1CCCc2ccccc21)CC3 | 69.9* | 2.2 | 1.3 | -9.1 | -29.2 | -10.1
CN(CC(=O)Nc1ccc(Cl)c(C(F)(F)F)c1)C(=O)CCN1C(=O)C2CC=CCC2C1=O (stereo unspecified) | . | 1.5 | 6.3 | -6.5 | 1.2 | -3.3
